Experimental data published in ChEMBL document CHEMBL3244411, “A new warfarin metabolite: structure and function” (J Med Chem, 1978).
The source made the active and inactive calls. The calls are words filed in the database; no cut-off is given here.

What was measured:
[1] = system: Rattus norvegicus; assay: Antagonism of intrinsic coagulation factor-9 synthesis in rat plasma at 100 mg/kg, ip measured after 12 hrs; assay type: functional, organism-based; parameters: dose 100 mg/kg
How it was run: (§1)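 Six rats per group given 100 mg/kg ip, as sodium salt in saline or as free acid in corn oil. At 12 h, rats were anesthetized and blood drawn from the posterior vena cava into 3.8% trisodium citrate; plasma was taken at 2000g for 10 min. Clotting measured by one-stage fibrometer assay, and individual factors by a published method. Controls received vehicle or racemic warfarin sodium at 10 mg/kg ip.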

[2] = system: Salmonella typhimurium; assay: Mutagenicity in Salmonella typhimurium TA1535 by Ames test in presence of liver microsomes; assay type: toxicity, organism-based; conditions: salmonella enterica subsp. enterica serovar typhimurium
[3] = system: Salmonella typhimurium; assay: Mutagenicity in Salmonella typhimurium TA1537 by Ames test in presence of liver microsomes; assay type: toxicity, organism-based; conditions: salmonella enterica subsp. enterica serovar typhimurium
[4] = system: Rattus norvegicus; assay: Antagonism of intrinsic coagulation factor-8 synthesis in rat plasma at 100 mg/kg, ip measured after 12 hrs; assay type: functional, organism-based; parameters: dose 100 mg/kg; how it was run: as §1
[5] = system: Rattus norvegicus; assay: Antagonism of extrinsic coagulation factor-10 synthesis in rat plasma at 100 mg/kg, ip measured after 12 hrs; assay type: functional, organism-based; parameters: dose 100 mg/kg; how it was run: as §1
[6] = system: Rattus norvegicus; assay: Toxicity in ip dosed rat; assay type: organism-based; conditions: in vivo
[7] = Activity at cytochrome P450 in rat liver microsomes treated with (R)-warfarin measured for 10 mins by LC-UV analysis; assay type: ADME
How it was run: (§2)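 Male Wistar rat hepatic microsomes, 8.0 mg protein in 4.0 mL 0.01 M TES-0.002 M MgCl2, pH 7.4. Enantiopure warfarin sodium 1.0 mg (3.0 × 10^-6 mol) with an NADPH-generating system (NADP 1.25 μmol, glucose 6-phosphate 62.1 μmol). Preincubated 1.0 min at 37 °C, started with G6P dehydrogenase 5.0 units, stopped after 10 min by filtration. Metabolites separated and quantified by LC against external standards.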

[8] = system: Rattus norvegicus; assay: Anticoagulant activity in rat plasma at 100 mg/kg, ip measured after 12 hrs by one-stage clotting assay; assay type: functional, organism-based; parameters: dose 100 mg/kg; how it was run: as §1
[9] = system: Salmonella typhimurium; assay: Mutagenicity in Salmonella typhimurium TA1535 by Ames test; assay type: toxicity, organism-based; conditions: salmonella enterica subsp. enterica serovar typhimurium
[10] = system: Rattus norvegicus; assay: Antagonism of extrinsic coagulation factor-7 synthesis in rat plasma at 100 mg/kg, ip measured after 12 hrs; assay type: functional, organism-based; parameters: dose 100 mg/kg; how it was run: as §1
[11] = system: Rattus norvegicus; assay: Antagonism of extrinsic coagulation factor-2 synthesis in rat plasma at 100 mg/kg, ip measured after 12 hrs; assay type: functional, organism-based; parameters: dose 100 mg/kg; how it was run: as §1
[12] = system: Salmonella typhimurium; assay: Mutagenicity in Salmonella typhimurium TA98 by Ames test; assay type: toxicity, organism-based; conditions: salmonella enterica subsp. enterica serovar typhimurium
[13] = system: Salmonella typhimurium; assay: Mutagenicity in Salmonella typhimurium TA98 by Ames test in presence of liver microsomes; assay type: toxicity, organism-based; conditions: salmonella enterica subsp. enterica serovar typhimurium
[14] = system: Salmonella typhimurium; assay: Mutagenicity in Salmonella typhimurium TA100 by Ames test in presence of liver microsomes; assay type: toxicity, organism-based; conditions: salmonella enterica subsp. enterica serovar typhimurium
[15] = system: Salmonella typhimurium; assay: Mutagenicity in Salmonella typhimurium TA100 by Ames test; assay type: toxicity, organism-based; conditions: salmonella enterica subsp. enterica serovar typhimurium
[16] = system: Liver microsome; assay: Drug metabolism in rat liver microsomes by LC-UV analysis; assay type: ADME
[17] = system: Rattus norvegicus; assay: Effect on fibrinogen level in rat plasma at 100 mg/kg, ip measured after 24 hrs; assay type: functional, organism-based; parameters: dose 100 mg/kg
[18] = Activity at cytochrome P450 in rat liver microsomes treated with (S)-warfarin measured for 10 mins by LC-UV analysis; assay type: ADME; how it was run: as §2
[19] = Activity at cytochrome P450 in PCN-induced rat liver microsomes treated with (R)-warfarin at 0.15 mmol measured under acidic conditions by LC-UV analysis in presence of cumene hydroperoxide; assay type: ADME
How it was run: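 Liver microsomes from PCN-induced rats (100 mg/kg/day ip in corn oil for 3 days), 200 mL at 2.0 mg protein/mL in TES–MgCl2, pH 7.4, with (R)-warfarin sodium 1.5 × 10^-4 mol. Preincubated 5 min at 37 °C with shaking, started with cumene hydroperoxide 1.6 × 10^-4 mol, given a second equal addition at 10 min, stopped at 30 min on ice. Product isolated by preparative C18 LC.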

[20] = Activity at cytochrome P450 in rat liver microsomes treated with (S)-warfarin at 3 umol measured under acidic conditions by LC-UV analysis in presence of NADPH; assay type: ADME
How it was run: (§3)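 Male Wistar rat liver microsomes, uninduced or phenobarbital-induced (100 mg/kg/day ip in saline for 3 days, harvested 24 h after the last dose). Per 4.0 mL of 0.01 M TES–0.002 M MgCl2, pH 7.4: (R)- or (S)-warfarin sodium 3.0 × 10^-6 mol, NADP 1.25 µmol, glucose 6-phosphate 62.1 µmol, 8.0 mg protein. Preincubated 1.0 min at 37 °C, started with yeast G6P dehydrogenase (5.0 units), stopped by filtration after 10 min. Products quantified by LC against external standards.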

[21] = Activity at cytochrome P450 in phenobarbital-induced rat liver microsomes treated with (S)-warfarin at 3 umol measured under acidic conditions by LC-UV analysis in presence of NADPH; assay type: ADME; how it was run: as §3
[22] = system: Salmonella typhimurium; assay: Mutagenicity in Salmonella typhimurium TA1537 by Ames test; assay type: toxicity, organism-based; conditions: salmonella enterica subsp. enterica serovar typhimurium
[23] = Activity at cytochrome P450 in PCN-induced rat liver microsomes treated with (R)-warfarin at 0.15 mmol measured under basic conditions by LC-UV analysis in presence of cumene hydroperoxide; assay type: ADME
How it was run: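 PCN-induced rat liver microsomes (PCN 100 mg/kg/day ip in corn oil for 3 days; killed 24 h after last dose): 200 mL of microsomes at 2.0 mg protein/mL in TES-MgCl2 buffer pH 7.4, with (R)-warfarin sodium 1.5 × 10^-4 mol. Shaken 5 min at 37 °C, then started with cumene hydroperoxide 1.6 × 10^-4 mol, re-added at 10 min, stopped at 30 min on ice. Product collected by preparative C18 LC.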

[24] = Activity at cytochrome P450 in phenobarbital-induced rat liver microsomes treated with (S)-warfarin at 3 umol measured under basic conditions by LC-UV analysis in presence of NADPH; assay type: ADME
How it was run: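 Phenobarbital induction: 100 mg/kg/day ip in saline for 3 days, microsomes isolated 24 h after the last dose. Incubation in 4.0 mL 0.01 M TES-0.002 M MgCl2, pH 7.4, with warfarin sodium 1.0 mg (3.0 × 10^-6 mol), NADP 1.25 μmol, glucose 6-phosphate 62.1 μmol and 8.0 mg microsomal protein. Preincubated 1.0 min at 37 °C, started with G6P dehydrogenase 5.0 units, stopped after 10 min by filtration. Metabolites quantified by LC against external standards.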

[25] = Activity at cytochrome P450 in rat liver microsomes treated with (S)-warfarin at 3 umol measured under basic conditions by LC-UV analysis in presence of NADPH; assay type: ADME; how it was run: as §2
[26] = Drug metabolism in rat liver microsomes assessed as cytochrome P450-mediated 6-hydroxywarfarin metabolite formation measured for 10 mins by LC-UV analysis; assay type: ADME
How it was run: (§4)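 Time course with (S)-warfarin in uninduced rat liver microsomes (cytochrome P-450 1.0 nmol/mg protein; protein 2 mg/mL) at 37 °C and pH 7.4. NADPH-supported TES–MgCl2 incubation, with products quantified by LC. Single determination from a pool of five rats.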

[27] = Drug metabolism in rat liver microsomes assessed as cytochrome P450-mediated 4-hydroxy-3-(3-oxo-1-phenyl-1-butenyl)-2H-1-benzopyran-2-one metabolite formation measured for 10 mins by LC-UV analysis; assay type: ADME; how it was run: as §4
[28] = Drug metabolism in rat liver microsomes assessed as cytochrome P450-mediated 4-oxo-3-(3-oxo-1-phenylbut-1-enyl)-4H-chromen-2-olate metabolite formation at 3 umol measured under basic conditions by LC-UV analysis in presence of NADPH; assay type: ADME; how it was run: as §3
[29] = Drug metabolism in rat liver microsomes assessed as cytochrome P450-mediated 7-hydroxywarfarin metabolite formation measured after 10 mins by LC-UV analysis; assay type: ADME; how it was run: as §4
[30] = Drug metabolism in rat liver microsomes assessed as cytochrome P450-mediated 6-hydroxywarfarin metabolite formation measured after 10 mins by LC-UV analysis; assay type: ADME; how it was run: as §4
[31] = Drug metabolism in rat liver microsomes assessed as cytochrome P450-mediated 7-hydroxywarfarin metabolite formation by LC-UV analysis in presence of carbon monoxide-oxygen mixture at ratio of 80:20; assay type: ADME
How it was run: (§5)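 Same NADPH-supported microsomal incubation (warfarin 3.0 × 10^-6 mol, 8.0 mg protein, 4.0 mL TES–MgCl2, pH 7.4). Flasks were sealed with a septum and equilibrated under the stated gas atmosphere for 15 min on ice, then incubated at 37 °C. Products quantified by LC.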

[32] = Drug metabolism in rat liver microsomes assessed as cytochrome P450-mediated 4'-hydroxywarfarin metabolite formation by LC-UV analysis in presence of carbon monoxide-oxygen mixture at ratio of 80:20; assay type: ADME; how it was run: as §5
[33] = Drug metabolism in rat liver microsomes assessed as cytochrome P450-mediated 4-hydroxy-3-(3-oxo-1-phenyl-1-butenyl)-2H-1-benzopyran-2-one metabolite formation at 3 umol measured under acidic conditions by LC-UV analysis in presence of NADPH; assay type: ADME; how it was run: as §3
[34] = Drug metabolism in rat liver microsomes assessed as cytochrome P450-mediated 4-hydroxy-3-(3-oxo-1-phenyl-1-butenyl)-2H-1-benzopyran-2-one metabolite formation by LC-UV analysis in presence of carbon monoxide-oxygen mixture at ratio of 80:20; assay type: ADME; how it was run: as §5
[35] = Drug metabolism in rat liver microsomes assessed as cytochrome P450-mediated 4'-hydroxywarfarin metabolite formation measured after 10 mins by LC-UV analysis; assay type: ADME; how it was run: as §4
[36] = Drug metabolism in rat liver microsomes assessed as cytochrome P450-mediated 4-hydroxy-3-(3-oxo-1-phenyl-1-butenyl)-2H-1-benzopyran-2-one metabolite formation by LC-UV analysis in presence of nitrogen; assay type: ADME; how it was run: as §5
[37] = Drug metabolism in rat liver microsomes assessed as cytochrome P450-mediated 6-hydroxywarfarin metabolite formation by LC-UV analysis in presence of carbon monoxide-oxygen mixture at ratio of 80:20; assay type: ADME; how it was run: as §5
[38] = Drug metabolism in rat liver microsomes assessed as cytochrome P450-mediated 4-hydroxy-3-(3-oxo-1-phenyl-1-butenyl)-2H-1-benzopyran-2-one metabolite formation measured after 10 mins by LC-UV analysis; assay type: ADME; how it was run: as §4
[39] = Drug metabolism in phenobarbital-induced rat liver microsomes assessed as cytochrome P450-mediated 4-oxo-3-(3-oxo-1-phenylbut-1-enyl)-4H-chromen-2-olate metabolite formation at 3 umol measured under basic conditions by LC-UV analysis in presence of NADPH; assay type: ADME; how it was run: as §3
[40] = Drug metabolism in rat liver microsomes assessed as cytochrome P450-mediated 4'-hydroxywarfarin metabolite formation measured for 10 mins by LC-UV analysis; assay type: ADME; how it was run: as §4
[41] = Drug metabolism in PCN-induced rat liver microsomes assessed as cytochrome P450-mediated 4-hydroxy-3-(3-oxo-1-phenyl-1-butenyl)-2H-1-benzopyran-2-one metabolite formation at 0.15 mmol measured per nmol of CYP450 by LC-UV analysis
[42] = Drug metabolism in rat liver microsomes assessed as cytochrome P450-mediated 7-hydroxywarfarin metabolite formation measured for 10 mins by LC-UV analysis; assay type: ADME; how it was run: as §4
[43] = Drug metabolism in phenobarbital-induced rat liver microsomes assessed as cytochrome P450-mediated 4-hydroxy-3-(3-oxo-1-phenyl-1-butenyl)-2H-1-benzopyran-2-one metabolite formation at 3 umol measured under acidic conditions by LC-UV analysis in presence of NADPH; assay type: ADME; how it was run: as §3

CC(=O)CC(c1ccccc1)c1c(O)c2ccccc2oc1=O (stereo not drawn) [WARFARIN]
inhibition [1]: inactive
Activity [2]: Non-toxic
Activity [3]: Non-toxic
inhibition [4]: inactive
inhibition [5]: inactive
Activity [6]: Non-toxic
Drug metabolism [7]: metabolite_detected
Activity [8]: inactive
Activity [9]: Non-toxic
inhibition [10]: inactive
inhibition [11]: inactive
Activity [12]: Non-toxic
Activity [13]: Non-toxic
Activity [14]: Non-toxic
Activity [15]: Non-toxic
Drug metabolism [16]: metabolite_notdetected
Activity [17]: inactive
Drug metabolism [18]: metabolite_detected
Drug metabolism [19]: metabolite_detected
Drug metabolism [20]: metabolite_detected
Drug metabolism [21]: metabolite_detected
Activity [22]: Non-toxic

CC(=O)/C=C(\c1ccccc1)c1c(O)oc2ccccc2c1=O
Drug metabolism [23]: metabolite_detected
Drug metabolism [24]: metabolite_detected
Drug metabolism [25]: metabolite_detected

CC(=O)C[C@@H](c1ccccc1)c1c(O)c2ccccc2oc1=O
Drug metabolism [26]: metabolite_detected
Drug metabolism [27]: metabolite_detected
Drug metabolism [28]: metabolite_detected
Drug metabolism [29]: metabolite_detected
Drug metabolism [30]: metabolite_detected
Drug metabolism [31]: metabolite_detected
Drug metabolism [32]: metabolite_detected
Drug metabolism [33]: metabolite_detected
Drug metabolism [34]: metabolite_detected
Drug metabolism [35]: metabolite_detected
Drug metabolism [36]: metabolite_notdetected
Drug metabolism [37]: metabolite_detected
Drug metabolism [38]: metabolite_notdetected
Drug metabolism [39]: metabolite_detected
Drug metabolism [40]: metabolite_detected
Drug metabolism [41]: 0.19 nmol/min
Drug metabolism [42]: metabolite_detected
Drug metabolism [43]: metabolite_detected
